For data set [1] the following is noted: cited from earlier work.
Data set [2] has as its system U2OS (human osteosarcoma). Nature of the data set: MTT cytotoxicity assay, U2OS. It counts as cell-based. As to conditions: read-out: IC50 U2OS, 72 h continuous treatment. In outline:
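Cells were grown as adherent monolayers in DMEM with 10% FBS and 1% penicillin/streptomycin at 37 °C, humidified 5% CO₂. 2000 cells/well were seeded and left for 24 h. Medium was replaced with test compound dilutions from 1–3 mM aqueous stocks for 72 h. MTT (0.8 mg/mL in DMEM) was added for 4 h, and formazan was dissolved in DMSO with 10% pH 10.5 glycine buffer. A555 was normalised to Pt-free controls and IC50 interpolated from % viability curves. Values are means of ≥3 independent experiments, each with six replicates per concentration; errors are standard deviations.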

In data set [3] the test system is nuclear DNA of HeLa cells. Briefly: intracellular DNA platination by GFAAS. As to conditions: 100 µM for 4 h, then 16 h in platinum-free medium. Type of data set: cell-based, human. In outline: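 Five million HeLa cells were seeded, treated next day, and floating plus attached cells were pooled (trypsin), pelleted at 4 °C and washed with ice-cold PBS. Cells were lysed in DNAzol with 100 µg/mL RNase A. DNA was ethanol-precipitated, redissolved in 8 mM NaOH and quantified by UV-visible spectroscopy, and Pt was measured by GFAAS (pmol Pt/µg DNA). Values are means ± SD of ≥3 experiments.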

The next data set concerns HeLa cells. Briefly: cellular platinum uptake by GFAAS. It counts as cell-based, human. Conditions: 10 µM, 4 h exposure. In outline:
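HeLa cells were seeded at 3×10⁵ cells/well, grown 48 h, then exposed to test compound (10 µM final) for 4 h. Cell-free medium wells served as blanks for nonspecific Pt adsorption, and parallel wells were trypsinised and counted with trypan blue. Wells were washed twice with pH 7.4 PBS and digested in hot (≈90 °C) concentrated nitric acid for 2 h. Pt was measured by GFAAS, blank-subtracted and normalised per cell; errors were derived by error propagation.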

The source of these data is article PMC3375352 (Journal of Medicinal Chemistry, 2012).

The structures appear in SMILES notation.

As for `N.N.O=C([O-])C1(C(=O)[O-])CCC1.[Pt+2]` [carboplatin], in data set [1], the stability in water result is on record as “stable for up 60 d”.

By IC50 is commonly meant the concentration that inhibits the measured activity by half. For `N.N.[Cl][Pt][Cl]` [cisplatin, cis-diamminedichloroplatinum(II)], the 50% inhibitory concentration (IC50) in data set [2] is 5 ± 2 µM. In data set [3], the Pt/DNA was 1.58 ± 0.97 pmol/µg. Further, the “HeLa Cellular Uptake” value with HeLa cells is 14 ± 2 ng Pt/10^6 cells.
